Lmaj promast: Leishmania major promastigote growth inhibition, primary screen. Leishmania major promastigotes, resazurin fluorescence viability. inhibition, % at 10 µM. hit rate 9% among 200,000; in the data active means inhibition above about 50%;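 further: promastigotes grown with compound for 44 hours at 28 °C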
bCat nuc transl: modulators of beta-catenin nuclear translocation, primary screen, imaging, HeLa cells, immunofluorescence, high-content; nuclear translocation activity, % at 5 µM; hit rate 0.3% among 190,000; AID 1665, 2009;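 active means nuclear translocation activity above 50% at 5 µM, with a well cell count of 50 or more; inconclusive means wells under 50 cells across six images, flagged as toxic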;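 further: per-cell ratio of nuclear to cytoplasmic median beta-catenin stain intensity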
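Test system: HeLa cells, endogenous beta-catenin; Compound: single 5 µM dose plus 0.02–20 µM confirmation series; Times: compound exposure 24 h at 37°C; Signal: fluorescence imaging of beta-catenin antibody stain plus DAPI; Read-out: % activation, nuclear-to-cytoplasmic median beta-catenin signal ratio per cell.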
Autophagy mod: autophagy modulators in MEF cells, primary screen, imaging, high-content, MEF GFP-LC3. hit rate 0.98% among 190,000. MEF GFP-LC3 puncta imaging; test concentration mostly 10 µM. calls only at 10 µM (by protocol);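 active means percentage of spot-positive cells more than 3 SD above its plate mean, without a fluorescence outlier flag or 80% toxicity; inconclusive means no clear call, values can overlap the other calls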
MT stabilizer: microtubule stabilizers in HeLa cells, primary screen, imaging, high-content imaging. HeLa tubulin immunostaining HCS, 24 h; share of cells brighter than vehicle mean+2SD. % tubulin-high responders, % at 10 µM. hit rate 0.83% among 200,000;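 active means plate Z-score above 3 for both tubulin-high and condensed-nucleus cell shares, with cell loss under 80%, at 10 µM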;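 further: anti alpha tubulin signal scored within the nucleus-defined area of each cell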
Dynein transport: inhibitors of GR-EGFP nuclear translocation, primary screen, dynein cargo transport inhibitor project, imaging, high-content, 3617.4 mouse cells. test concentration mostly 20 µM; stimulated with dexamethasone, 1 µM; hits give low values. hit rate 0.47% among 220,000. AID 1381, 2008. z-score, hits read low;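 active means plate z-score of nuclear minus cytoplasmic receptor signal below a set negative limit, without overly bright fluorescence or cell loss, cut at about -3.5 in these data, passing the limit was not always enough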;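 further: z-score of nuclear minus cytoplasmic ring GR-EGFP intensity difference per well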
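Buffer or medium: tet-free, stripped-serum medium; reagent: dexamethasone at 1.0 µM final, 30 min; incubation: 48 h induction, 1 h compound, 30 min dex at 37 °C; measured by: formaldehyde fixation, Hoechst nuclear stain, 10x automated fluorescence imaging; read-out: nuclear-to-cytoplasmic GR-EGFP distribution per well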
CHOP inh: inhibitors of CHOP promoter induction, primary screen, cell-based, unfolded protein response, luciferase reporter; CHO-K1 CHOP-promoter luciferase, tunicamycin-induced, 15-18 h; inhibition, % at 10 µM; hit rate 3.8% among 220,000;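 active means compounds that reduced the stress-induced luciferase reporter signal by more than about 70% of percent inhibition, limit read from the data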
Each line names hits and unclear results; the compound was inactive in the other large screens. An excerpt weighted towards active compounds, which were near 12% of everything screened.

Cc1cc(NC(=O)CSc2nc3sc4c(c3c(=O)n2C)CCCC4)no1	none
NC(=O)c1nn(-c2ccc(Cl)cc2Cl)c(=O)cc1O	none
Cc1ccc(C)c2c(N)c3c(nc12)CCCCC3 (tested in a mixture with another compound)	none
C=CCc1cccc(/C=N/NC(=O)c2ccccc2Br)c1O	none
O=C(CCc1nc2ccccc2s1)OCc1ccccc1F	none
COc1ccc2nc(SCC(=O)N3CCCCC3)c(C#N)cc2c1	Lmaj promast 58
Cc1ccc(S(=O)(=O)N(C(=O)c2ccncc2)c2ccc(OC(=O)c3ccncc3)c3ccccc23)c(C)c1	Lmaj promast 98.3
CCNC(=S)SCCOc1ccc(C)cc1	Lmaj promast 57
S=C(NC1CCCCC1)N1CCN(Cc2ccccc2)CC1	none
Cn1c(N2CCOCC2)c(/C=N/OC(=O)c2cccnc2Cl)c2ccccc21	Lmaj promast 100.1
COc1ccc(CCn2c(N)c(C(=O)NCc3ccco3)c3nc4ccccc4nc32)cc1	MT stabilizer 15
CS(=O)(=O)N(CC(=O)N1CCCCC1)C1CCCCC1	none
Cc1cccc(NC(=S)NC2CCN(Cc3ccccc3)CC2)c1C	Lmaj promast 89 (no result: bCat nuc transl)
O=C(/C=C1\NCC2c3ccccc3CCN2C1=O)c1ccccc1 (stereo not given)	none
CC(C)N(CCNCC(O)COc1ccc(C(C)(C)c2ccccc2)cc1)C(C)C (stereo not given)	Lmaj promast 94
O=C(NC(Cc1ccc2c(c1)OCO2)C(=O)NC(Cc1ccccc1)C(=O)O)c1ccccc1 (stereo not given)	Lmaj promast 88.4 (no result: bCat nuc transl)
O=C(Nc1ccc(N2CCOCC2)cc1)c1cccc(S(=O)(=O)N2CCC(Cc3ccccc3)CC2)c1	none (no result: bCat nuc transl)
Clc1ccc(OCCN2CCCCC2)cc1Cl	Lmaj promast 78.5
CCN(Cc1ccccc1)S(=O)(=O)c1nc2nc(C)c(C)c(C)n2n1	none (no result: bCat nuc transl)
CN1/C(=C\C=C(/C#N)C(=O)Nc2ccc(Cl)cc2)C(C)(C)c2ccccc21	Lmaj promast 88, Autophagy mod active, CHOP inh 75
COCC(C)OC(=O)c1c(N)n(-c2ccc(OC)c(OC)c2)c2nc3ccccc3nc12 (stereo not given)	none (no result: Lmaj promast, Autophagy mod, MT stabilizer)
COc1ccc(CNc2nc(NCc3ccc(OC)c(OC)c3)n(C(=O)c3cccs3)n2)cc1OC	Lmaj promast 97
CCOC(=O)C(C(=O)Nc1nccs1)C1CCCCC1 (stereo not given)	Lmaj promast 51.8
Cc1ccc(-c2nnc(N3CCC(C)CC3)c3ccccc23)cc1C	CHOP inh 90.3
CN1CCN(S(=O)(=O)c2cccc([N+](=O)[O-])c2)CC1	none (no result: bCat nuc transl, CHOP inh)
CCCCC(=O)N(CCOC)c1nnc(-c2cccnc2)s1	none
Cc1ccc(-c2nnn(CC(=O)N(CC3CCCO3)C(C(=O)NC3CCCC3)c3ccc(O)cc3)n2)o1 (stereo not given)	none
O=C(Cn1[nH]c(=O)c2ccccc2c1=O)NC1CCCCCC1	none
CC(C)=C1C2CCC1C1C(=O)N(NC(=O)COc3ccc(Cl)c(C)c3)C(=O)C21 (stereo not given)	Lmaj promast 76, CHOP inh 71
Cc1ccc2oc(=O)c3cnn(CC(=O)N4CCCc5ccccc54)c3c2c1	none (no result: Autophagy mod)
O=[N+]([O-])c1cccc(/C=N/Nc2nc(NCc3ccccc3)nc(N3CCOCC3)n2)c1O	Lmaj promast 99
COc1ccc(C2CCCN2C(=S)Nc2cccc(C)c2C)cc1OC (stereo not given)	none
O=C(/C=C/Nc1ccc(Oc2ccccc2Cl)cc1)c1ccco1	none
Cc1nc2c(C)cccc2cc1C(=O)N/N=C/c1ccc(N(C)C)cc1	MT stabilizer 40
CN1c2ccccc2C(C)(C)C12CC(c1ccc(Cl)c(S(=O)(=O)N3CCCC3)c1)=NO2 (stereo not given)	Lmaj promast 69.0 (no result: bCat nuc transl)
CCOc1cc(CNC2CCCC2)c(Cl)cc1OCC(=O)Nc1ccccc1	Lmaj promast 89
CCOC(=O)C1CCN(C(=O)c2ccccc2NS(=O)(=O)c2cc(C)ccc2C)CC1	none
CCCC1=C(C(=O)OCC)C(/C=C/c2ccccc2)n2ncnc2N1 (stereo not given)	MT stabilizer 45.0 (no result: bCat nuc transl)
CCCC(=O)OC(C(=O)Nc1cc(C(F)(F)F)ccc1Cl)c1ccccc1 (stereo not given)	Lmaj promast 90 (no result: bCat nuc transl)
COc1ccc(C(C[N+](=O)[O-])c2c(-c3ccccc3)cc3ccccn23)cc1OC (stereo not given)	Lmaj promast 100, CHOP inh 81

From PubChem BioAssay
